Measurements published in ChEMBL document CHEMBL1137499, “A new opioid designed multiple ligand derived from the micro opioid agonist endomorphin-2 and the delta opioid antagonist pharmacophore Dmt-Tic” (Bioorg Med Chem, 2007).
Numbered stars: 1 amine (or outer) side, 2 acyl side, 3 side chain; on linkers, the order of the positions; unused ones are H or OH. Square brackets hold non-standard residues; d marks the D form. Peptide text beside a SMILES is read from it. ξ: configuration not given here. Dmt = Cc1cc(O)cc(C)c1C[C@H](N)C(=O)O; Ethylenediamine = C(CN[*:2])N[*:1]; ξTic = O=C(O)C1Cc2ccccc2CN1

Legend:
[1] = target: Delta-type opioid receptor (Rattus norvegicus, UniProt P33533); test: Displacement of [3H]deltorphin 2 from delta-opioid receptor in Sprague-Dawley rat brain P2 synaptosome membrane; format: tissue-based
Sequence of Delta-type opioid receptor (P33533 whole entry): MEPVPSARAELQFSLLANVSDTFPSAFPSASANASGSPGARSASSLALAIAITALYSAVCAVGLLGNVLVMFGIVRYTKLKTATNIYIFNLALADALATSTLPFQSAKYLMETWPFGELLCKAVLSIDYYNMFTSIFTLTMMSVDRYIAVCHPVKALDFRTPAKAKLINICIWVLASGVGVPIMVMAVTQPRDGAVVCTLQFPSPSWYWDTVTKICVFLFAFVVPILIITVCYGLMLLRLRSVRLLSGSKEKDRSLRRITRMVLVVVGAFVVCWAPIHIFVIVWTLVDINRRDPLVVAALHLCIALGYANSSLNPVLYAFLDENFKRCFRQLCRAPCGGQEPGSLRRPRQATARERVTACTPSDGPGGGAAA
How it was run: (§1)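 Competition binding at equilibrium, 2.5 h at room temperature (23 °C), on rat brain P2 synaptosomes. Filters were soaked in 0.1% polyethylenimine and washed three times with ice-cold buffered BSA. Duplicate assays used 5-8 doses and 3-5 independent membrane preparations. Ki was derived by Cheng-Prusoff; means ± SE.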

Mu-type opioid receptor [2] = target: Mu-type opioid receptor (Rattus norvegicus, UniProt P33535); test: Displacement of [3H]DAMGO from mu-opioid receptor in Sprague-Dawley rat brain P2 synaptosome membrane; format: tissue-based; how it was run: as §1
Sequence of Mu-type opioid receptor (Rattus norvegicus, UniProt P33535) (P33535 whole entry): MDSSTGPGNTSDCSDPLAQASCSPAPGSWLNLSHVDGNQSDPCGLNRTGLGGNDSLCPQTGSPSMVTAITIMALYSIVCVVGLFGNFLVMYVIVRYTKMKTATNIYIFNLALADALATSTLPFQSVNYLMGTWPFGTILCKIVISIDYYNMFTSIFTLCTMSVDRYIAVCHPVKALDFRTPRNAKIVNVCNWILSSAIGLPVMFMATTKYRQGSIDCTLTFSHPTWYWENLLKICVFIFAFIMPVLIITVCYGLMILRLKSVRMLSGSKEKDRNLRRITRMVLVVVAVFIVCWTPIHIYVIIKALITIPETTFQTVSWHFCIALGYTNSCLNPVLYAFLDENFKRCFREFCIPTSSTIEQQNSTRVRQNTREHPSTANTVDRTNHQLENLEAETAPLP

Mu-type opioid receptor [3] = target: Mu-type opioid receptor (Cavia porcellus, UniProt P97266); test: Agonist activity at mu-opioid receptor in Hartley guinea pig ileum assessed as inhibition of electrically-stimulated muscle contraction; format: functional, tissue-based
Sequence of Mu-type opioid receptor (Cavia porcellus, UniProt P97266) (P97266 whole entry): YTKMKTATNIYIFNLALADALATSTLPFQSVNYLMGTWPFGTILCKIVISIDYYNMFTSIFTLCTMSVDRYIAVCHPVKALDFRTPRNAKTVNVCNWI
How it was run: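 Myenteric plexus longitudinal muscle strips (2-3 cm) from small intestine of male Hartley guinea pigs, held in organ baths of balanced salt solution, pH 7.5. Inhibition of electrically evoked contraction was measured. IC50 (nM) was read from dose-response curves, with dermorphin as internal standard. Values are means ± SE of five or six separate assays.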

Rattus norvegicus [4] = species on record: Rattus norvegicus; test: Selectivity for mu-opioid receptor over delta opiod receptor in Sprague-Dawley rat brain P2 synaptosome membrane; format: tissue-based
Rattus norvegicus [5] = species on record: Rattus norvegicus; test: Selectivity for delta-opioid receptor over mu opiod receptor in Sprague-Dawley rat brain P2 synaptosome membrane; format: tissue-based

Row | Structure (SMILES) | Ki [1] [nM] | Ki (Mu-type opioid receptor [2]) [nM] | IC50 (Mu-type opioid receptor [3]) [nM] | Ratio Ki (Rattus norvegicus [4]) | Ratio Ki (Rattus norvegicus [5])
1 | Cc1cc(O)cc(C)c1C[C@H](N)C(=O)N1Cc2ccccc2C[C@H]1C(=O)NCCNC(=O)[C@H](Cc1ccccc1)NC(=O)[C@H](Cc1ccccc1)NC(=O)[C@@H]1CCCN1C(=O)[C@@H](N)Cc1ccc(O)cc1 | 1.45 | 1.03 | 25.1 |  | 
2 | Cc1cc(O)cc(C)c1C[C@H](N)C(=O)N1Cc2ccccc2CC1C(=O)NCCNC(=O)[C@H](Cc1ccccc1)NC(=O)[C@H](Cc1ccccc1)NC(=O)[C@@H]1CCCN1C(=O)[C@@H](N)Cc1ccc(O)cc1 (stereo partly drawn) |  |  |  | 1.41 | 
3 | Cc1cc(O)cc(C)c1C[C@H](N)C(=O)N1Cc2ccccc2CC1C(=O)NCCN (stereo partly drawn) (H-[Dmt]-[ξTic]-Ethylenediamine) | 1.81 | 2.72 | 286 |  | 3.36
